In the library only some 9.8% were active in any assay of this set; here they are far more common.
WT yeast gro inh: growth inhibition of WT yeast, mitochondrial fusion screen; mitochondrial fusion phenotypic screen, WT strain; AID 1362; hit rate 2.1% among 190,000; inhibition, % at 10 µM; in the data active = inhibition above about 58%; tested in S. cerevisiae
Rad51 HR inh: Rad51 (human) homologous recombination inhibition; inhibition, % at 10 µM; AID 1385; hit rate 0.085% among 200,000; Q06609; hRad51 DNA strand exchange, fluorescence dequenching;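 active = inhibition above 40% at the single screening dose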;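 note: 0% = DMSO control wells and 100% = blanks with heterologous ssDNA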
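material = hRad51 filaments on single-stranded DNA | timing = filaments 15 min 37 °C, then compound 30 min | signal = FRET fluorescence dequenching, excitation 485 nm, emission 520 nm | benchmarks = control wells and blank wells on each plate | evaluation = percent inhibition relative to plate controls and blanks | compound = 10 µM final, single point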
m-calpain inh: inhibitors of pig calpain II | inhibition, % at 16 µM | hit rate 0.37% among 220,000 | purified calpain II, fluorogenic peptide substrate, 30 min;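 active = inhibition above about 50%, limit read from the data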
PMI act satM6P: PMI (human) activation, high substrate; P34949; coupled PMI enzyme assay, resazurin fluorescence, 20 min; hits give high values; 1 = untreated enzyme, 0 = substrate-free blank; activation factor at 20 µM; hit rate 0.34% among 190,000; AID 1216;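 active = activation factor of 2 or more at 20 µM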
Target sequence (P34949 whole entry, looked up): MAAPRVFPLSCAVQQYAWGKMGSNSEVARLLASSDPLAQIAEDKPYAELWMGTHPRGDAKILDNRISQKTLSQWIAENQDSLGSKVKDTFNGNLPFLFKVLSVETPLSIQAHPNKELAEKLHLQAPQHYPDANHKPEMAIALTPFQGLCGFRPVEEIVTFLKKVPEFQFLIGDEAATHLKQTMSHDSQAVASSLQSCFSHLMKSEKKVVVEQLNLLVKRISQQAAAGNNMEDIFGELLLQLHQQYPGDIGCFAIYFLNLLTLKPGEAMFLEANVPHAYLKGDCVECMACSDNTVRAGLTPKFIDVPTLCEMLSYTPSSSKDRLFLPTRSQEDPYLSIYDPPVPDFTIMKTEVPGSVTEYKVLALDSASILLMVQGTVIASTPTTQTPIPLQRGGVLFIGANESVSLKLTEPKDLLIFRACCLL
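Material: human phosphomannose isomerase with PGI, G6PDH, diaphorase coupling enzymes / Reagent: Man-6-P substrate 1.0 mM / Dosing: single compound dose of 20 µM, 1% DMSO final / Incubation: enzyme reaction with compound 20 min at room temperature / Signal: resorufin fluorescence (Ex 544/Em 590 nm) from resazurin via diaphorase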
L major viab: reduces viability of Leishmania major promastigotes. resazurin fluorescence viability. hit rate 9% among 200,000. inhibition, % at 10 µM; in the data active = inhibition above about 50%;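 note: promastigotes grown with compound for 44 hours at 28 °C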
PMI activator: phosphomannose isomerase (human) activation; activation factor at 20 µM; AID 1214; purified human PMI, coupled resazurin fluorescence, 20 min; hits give high values; 1 = vehicle control, 0 substrate-free wells; hit rate 0.005% among 190,000; P34949;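 active = activation factor of 2 or more at 20 µM, relative to plate controls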
An asterisk follows results filed as active; i = inactive; / = no result shown.

SMILES	WT yeast gro inh	Rad51 HR inh	m-calpain inh	PMI act satM6P	L major viab	PMI activator
COc1ccc(-c2nnc(NC(=O)c3ccc(F)cc3)o2)cc1	66	/	12	1	98*	1
Cc1ccc(F)cc1NC(=O)C12CC3CC(C1)CC(n1cnc([N+](=O)[O-])n1)(C3)C2	5	4	-15	1	67*	1
COC(=O)[C@@H]1C[C@]2(OC(=O)c3ccccc3)C=CC(=O)C[C@@H]2N1C(=O)OCc1ccccc1	-22	-4	-68	1	100*	1.1
CCOCCCNC(=O)C(c1ccc(C)cc1)N(Cc1cccs1)C(=O)c1ccccc1O (stereo not drawn)	0	/	-17	1.1	5	1.1
CCCN1C2=NCCN2c2ccccc21	-20	0	-2	0.9	-7	0.9
Cc1ccccc1Oc1nc(-c2ccccn2)nc2ccccc12	/	21	-11	/	/	/
Fc1ccccc1Nc1nc(-c2ccncc2)nc2ccccc12	-6	-13	-2	1.2	96*	1.3
C=CCNc1ncnc2c1[nH]c1ccccc12	10	4	-77	1.1	67*	1.1
CCOC(=O)C1(Cc2cccc(OC)c2)CCN(Cc2ccc3c(c2)OCCO3)CC1	6	-6	14	1	95*	1
CN(Cc1ccccc1)C1=CC(=[N+]2CCCC2)CC(C)(C)C1	/	34	0	/	/	/
O=C(Nc1cccc([N+](=O)[O-])c1)c1ccccc1	/	14	12	/	/	/
Cc1ccccc1OCC(O)CN1CCN(CC(O)COc2ccccc2C)CC1 (stereo not drawn)	0	1	22	0.9	63*	0.9
COc1cc(/C=C2/NC(=O)N(Cc3ccccc3F)C2=O)ccc1O	4	/	9	1	-9	1
O=C(CN(Cc1ccccc1)S(=O)(=O)c1ccccc1)N/N=C/c1ccc2c(c1)OCO2	-1	5	13	0.9	63*	0.9
CC1CN=C(N(C(=S)Nc2ccccc2)c2cccc(C(F)(F)F)c2)S1 (stereo not drawn)	/	-8	-9	/	/	/
NC(=O)COC(=O)c1c2c(nc3ccccc13)CCCC2	-12	-4	-17	1	-1	1.1
O=C(Nc1ccc(S(=O)(=O)N2CCOCC2)cc1)c1ccc(CN2CCc3ccccc3C2)cc1	-16	-12	-15	0.9	91*	0.9
Cn1c(=O)c2c(nc(CN3CCN(C(=O)c4ccco4)CC3)n2Cc2ccccc2)n(C)c1=O	14	3	-12	1	-1	1
COc1cc(-c2nc(-c3cccc(C)c3)no2)cc(OC)c1OC	66*	-7	4	0.9	-5	0.9
O=S(=O)(Nc1nc2ccccc2nc1-[n+]1ccccc1)c1ccc(Cl)cc1	-15	-13	7	1	56*	0.8
NS(=O)(=O)c1ccc(CNC(=O)c2cc(-c3ccccn3)nc3ccc(Cl)cc23)cc1	11	2	-45	1.1	3	1.5
O=C(CCCN1C(=O)c2cccc3cccc(c23)C1=O)N1CCN(c2ccccc2O)CC1	11	11	-5	0.9	70*	1
COc1cc(OC)cc(-c2n[nH]c(=S)n2-c2cc(OC)ccc2OC)c1	-2	-4	-33	0.9	100*	0.8
COc1ccc(S(=O)(=O)c2cnc3ccc(OC)cc3c2N2CCC3(CC2)OCCO3)cc1	4	1	2	0.9	5	1
O=C(O)c1cccc(-c2ccc(/C=N/NC(=O)C3COc4ccccc4O3)o2)c1 (stereo not drawn)	8	-3	8	1	-10	1.1
SMILES	WT yeast gro inh	Rad51 HR inh	m-calpain inh	PMI act satM6P	L major viab	PMI activator
CCCC[C@@H]1CNC(=S)N1CCC12CC3CC(CC(C3)C1)C2	65*	-2	3	1	9	0.9
O=C(COC(=O)c1c2c(nc3ccccc13)/C(=C\c1cccs1)CCC2)Nc1ccccc1	5	-5	-33	0.9	28	0.7
Cc1ccc(CN(Cc2ccccc2)C(=S)Nc2ccccc2C)o1	3	9	23	0.9	-2	0.9
CN(CC(O)COc1ccc(OCC(O)CN(C)C2CCCCC2)cc1)C1CCCCC1 (stereo not drawn)	3	5	-7	1	63*	0.9
CN(C)c1nnnn1-c1ccccc1Oc1ncc(C(F)(F)F)cc1Cl	-17	-7	26	1	-1	1
O=C(Cc1ccc([N+](=O)[O-])cc1)N1N=C(C2CC2)CC1(O)C(F)(F)F (stereo not drawn)	13	1	34	0.8	-2	1
O=S(=O)(c1ccccc1)c1cnn2c(C(F)(F)F)cc(-c3ccc(F)cc3)nc12	10	3	i	1.1	25	1.1
COC(=O)c1ccc(Nc2nnc(-c3ccc(C)c(S(=O)(=O)NCC4CCCO4)c3)c3ccccc23)cc1 (stereo not drawn)	-1	5	-130	0.8	92*	0.8
O=C(c1cccc(Cl)c1)N1CCC(c2nc3ccccc3[nH]2)CC1	-16	2	3	1.2	4	1.2
Cc1ccc(-c2nc(N)sc2CC(=O)OCC(=O)NCCC(C)C)cc1	-8	-14	-80	1	60*	0.9
COc1ccc2nc(N3CCOCC3)cc(C)c2c1	0	-9	i	0.9	10	0.9
CCOC(=O)C1(CCOC)CCN(Cc2nc(C(C)C)cs2)CC1	2	2	-21	1.1	-5	1
CC(C)c1ccc(NC(=O)C2CC(=O)Nc3nc4ccccc4n32)cc1 (stereo not drawn)	/	-2	-19	/	/	/
O=C(O)c1ccccc1C(=O)NNc1ccc(Cl)cc1Cl	33	24	-25	2.7*	-2	1.7
Cc1nc(N)nc(N)c1/C=C/C(C)(C)c1ccc(Cl)cc1	69*	24	26	1	100*	1.1
CCOC(=O)C1=C(c2ccccc2)Nc2ncnn2C1c1cccc(OC)c1OC (stereo not drawn)	-5	10	0	0.9	100*	0.9
CCOC(=O)C1(C)/C(=N/Nc2ccccc2Cl)C(=O)C(=O)N1c1ccccc1 (stereo not drawn)	34	3	-35	2.1*	-3	1.6
CCn1c(COc2cccc3cccnc23)nnc1SC(F)F	1	-1	-31	1	83*	1.1
CSc1ccccc1C(=O)N1CCc2ccccc2C1	-8	-17	39	1	6	1
